ChEMBL document CHEMBL3233004, “Analogue-based design, synthesis and biological evaluation of 3-substituted-(methylenehydrazono)indolin-2-ones as anticancer agents” (Eur J Med Chem, 2014)

What was measured:
MCF7 [1] = assay: Cytotoxicity against human MCF7 cells assessed as surviving fraction at 50 uM after 48 hrs by SRB assay relative to control; type: functional
In short: (§1)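 MCF-7 cells (ATCC) grown in DMEM with 10% heat-inactivated fetal calf serum. Seeded at 10⁴ cells/well and left 24 h to attach. Compounds dissolved in DMSO and diluted with saline, then given to the monolayer for 48 h at 37 °C under 5% CO₂. Cells fixed, stained 30 min with 0.4% SRB in 1% acetic acid, washed four times with 1% acetic acid, and bound dye recovered in Tris-EDTA. Colour read on an ELISA reader.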

MCF7 [2] = assay: Cytotoxicity against human MCF7 cells assessed as surviving fraction at 10 uM after 48 hrs by SRB assay relative to control; type: functional; in short: as §1
MCF7 [3] = assay: Cytotoxicity against human MCF7 cells assessed as surviving fraction at 100 uM after 48 hrs by SRB assay relative to control; type: functional; in short: as §1
MCF7 [4] = assay: Cytotoxicity against human MCF7 cells assessed as surviving fraction at 25 uM after 48 hrs by SRB assay relative to control; type: functional; in short: as §1
MCF7 [5] = assay: Cytotoxicity against human MCF7 cells assessed as surviving fraction after 48 hrs by SRB assay; type: functional, cell-based; conditions: MCF7, 48 h; in short: as §1

`O=C1Nc2ccc(Cl)cc2/C1=N/N=C/c1ccco1` gave a Ratio (MCF7 [1]) of 0.259, a Ratio (MCF7 [2]) of 0.384 and a Ratio (MCF7 [3]) of 0.231. For the same compound, the Ratio (MCF7 [4]) was 0.274 and the IC50 (MCF7 [5]) was 7.75 µM.

Work on `Cc1ccc2c(c1)/C(=N/N=C/c1cccs1)C(=O)N2` yielded a Ratio (MCF7 [1]) of 0.099, a Ratio (MCF7 [2]) of 0.227 and a Ratio (MCF7 [3]) of 0.137. It also gave a Ratio (MCF7 [4]) of 0.132 and an IC50 (MCF7 [5]) of 6.75 µM.

With `O=C1Nc2ccc(Cl)cc2/C1=N/N=C/c1cccs1` the Ratio (MCF7 [1]) was 0.204, the Ratio (MCF7 [2]) was 0.619 and the Ratio (MCF7 [3]) was 0.194. It also gave a Ratio (MCF7 [4]) of 0.31 and an IC50 (MCF7 [5]) of 15.3 µM.

Compound `O=C1Nc2ccc(F)cc2/C1=N/N=C/c1cccs1` has a Ratio (MCF7 [1]) of 0.331, a Ratio (MCF7 [2]) of 0.616 and a Ratio (MCF7 [3]) of 0.308. The Ratio (MCF7 [4]) was 0.505 and the IC50 (MCF7 [5]) was 25.8 µM.

Work on `O=C1Nc2ccccc2/C1=N/N=C/c1ccc[nH]1` yielded a Ratio (MCF7 [1]) of 0.395, a Ratio (MCF7 [2]) of 0.465 and a Ratio (MCF7 [3]) of 0.357. It also gave a Ratio (MCF7 [4]) of 0.328 and an IC50 (MCF7 [5]) of 6.25 µM.

`Cc1ccc2c(c1)/C(=N/N=C/c1ccc[nH]1)C(=O)N2` was tested, and the Ratio (MCF7 [1]) was 0.221, the Ratio (MCF7 [2]) was 0.473 and the Ratio (MCF7 [3]) was 0.206. The Ratio (MCF7 [4]) was 0.351 and the IC50 (MCF7 [5]) was 9.25 µM.

In the case of `O=C1Nc2ccc(Cl)cc2/C1=N/N=C/c1ccc[nH]1`, the Ratio (MCF7 [1]) is reported as 0.238, the Ratio (MCF7 [2]) is reported as 0.51 and the Ratio (MCF7 [3]) is reported as 0.259. It also gave a Ratio (MCF7 [4]) of 0.392 and an IC50 (MCF7 [5]) of 11.8 µM.

With `O=C1Nc2ccc(F)cc2/C1=N/N=C/c1ccc[nH]1` the Ratio (MCF7 [1]) was 0.456, the Ratio (MCF7 [2]) was 0.671 and the Ratio (MCF7 [3]) was 0.528. For the same compound, the Ratio (MCF7 [4]) was 0.274 and the IC50 (MCF7 [5]) was 10.8 µM.

Compound `O=C1Nc2ccccc2/C1=N/N=C/c1ccco1` has a Ratio (MCF7 [1]) of 0.158, a Ratio (MCF7 [2]) of 0.637 and a Ratio (MCF7 [3]) of 0.333. It also gave a Ratio (MCF7 [4]) of 0.306 and an IC50 (MCF7 [5]) of 15.8 µM.

For `Cc1ccc2c(c1)/C(=N/N=C/c1ccco1)C(=O)N2`, the Ratio (MCF7 [1]) was 0.195, the Ratio (MCF7 [2]) was 0.436 and the Ratio (MCF7 [3]) was 0.102. It also gave a Ratio (MCF7 [4]) of 0.213 and an IC50 (MCF7 [5]) of 8.75 µM.

Work on `O=C1Nc2ccc(F)cc2/C1=N/N=C/c1ccco1` yielded a Ratio (MCF7 [1]) of 0.335, a Ratio (MCF7 [2]) of 0.667 and a Ratio (MCF7 [3]) of 0.257. For the same compound, the Ratio (MCF7 [4]) was 0.429 and the IC50 (MCF7 [5]) was 20.3 µM.

`O=C1Nc2ccccc2/C1=N/N=C/c1cccs1` showed a Ratio (MCF7 [1]) of 0.522, a Ratio (MCF7 [2]) of 0.352 and a Ratio (MCF7 [3]) of 0.546. The Ratio (MCF7 [4]) was 0.602 and the IC50 (MCF7 [5]) was 8.25 µM.

`COc1cccc2c1C(=O)c1c(O)c3c(c(O)c1C2=O)C[C@@](O)(C(=O)CO)C[C@@H]3O[C@H]1C[C@H](N)[C@H](O)[C@H](C)O1` [DOXORUBICIN] showed a Ratio (MCF7 [1]) of 0.098, a Ratio (MCF7 [2]) of 0.257 and a Ratio (MCF7 [3]) of 0.125. It also gave a Ratio (MCF7 [4]) of 0.158 and an IC50 (MCF7 [5]) of 6.1 µM.
